pIC50: −log10 of the molar value.
molecular target: Sonic hedgehog protein (Mus musculus, UniProt Q62226); assay: Inhibition of SHH in mouse Shh-Light2 cells after 48 hrs by Gli1 reporter gene assay in presence of SAG
Method in brief: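 Shh-Light II cells co-treated with the Hh activator SAG and inhibitor for 48 h. Cells washed with PBS and lysed, then firefly and constitutive Renilla luminescence read by dual-luciferase assay. IC50 from firefly/Renilla RLU/s plotted against concentration, Hill-slope non-linear regression. Highest concentration 5000 nM. 2–4 independent experiments, each in technical triplicate.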

pIC50	Compound
6.06	COc1ccccc1C(=O)Nc1ccc(Cl)c(-c2nc3ccccc3[nH]2)c1 [N-(3-(1H-Benzo[d]imidazol-2-yl)-4-chlorophenyl)-2-methoxybenzamide]
7.01	CCOc1cc(C(=O)Nc2ccc(Cl)c(-c3nc4ccccc4[nH]3)c2)cc(OCC)c1OCC [N-(3-(1H-Benzo[d]imidazol-2-yl)-4-chlorophenyl)-3,4,5-triethoxybenzamide]
7.10	COc1cc(C(=O)Nc2ccc(Cl)c(-c3nc4ccccc4[nH]3)c2)cc(OC)c1OC [N-(3-(1H-Benzo[d]imidazol-2-yl)-4-chlorophenyl)-3,4,5-trimethoxybenzamide]
6.92	O=C(Nc1ccc(Cl)c(-c2nc3ccccc3[nH]2)c1)c1cccc(C(F)(F)F)c1 [N-(3-(1H-Benzo[d]imidazol-2-yl)-4-chlorophenyl)-3-(trifluoromethyl)benzamide]
6.72	CN(C)c1ccc(C(=O)Nc2ccc(Cl)c(-c3nc4ccccc4[nH]3)c2)cc1 [N-(3-(1H-Benzo[d]imidazol-2-yl)-4-chlorophenyl)-4-(dimethylamino)benzamide]
6.65	O=C(Nc1ccc(Cl)c(-c2nc3ccccc3[nH]2)c1)c1ccc(Cl)cc1 [N-(3-(1H-Benzo[d]imidazol-2-yl)-4-chlorophenyl)-4-chlorobenzamide]
6.73	N#Cc1ccc(C(=O)Nc2ccc(Cl)c(-c3nc4ccccc4[nH]3)c2)cc1 [N-(3-(1H-Benzo[d]imidazol-2-yl)-4-chlorophenyl)-4-cyanobenzamide]
6.60	O=C(Nc1ccc(Cl)c(-c2nc3ccccc3[nH]2)c1)c1ccc(F)cc1 [N-(3-(1H-Benzo[d]imidazol-2-yl)-4-chlorophenyl)-4-fluorobenzamide]
6.93	COc1ccc(C(=O)Nc2ccc(Cl)c(-c3nc4ccccc4[nH]3)c2)cc1 [N-(3-(1H-Benzo[d]imidazol-2-yl)-4-chlorophenyl)-4-methoxybenzamide]
6.79	O=C(Nc1ccc(Cl)c(-c2nc3ccccc3[nH]2)c1)c1ccccc1 [N-(3-(1H-Benzo[d]imidazol-2-yl)-4-chlorophenyl)-benzamide]
5.88	CCOc1cc(C(=O)Nc2cccc(-c3nc4ccccc4[nH]3)c2)cc(OCC)c1OCC [N-(3-(1H-Benzo[d]imidazol-2-yl)phenyl)-3,4,5-triethoxybenzamide]

Compound	pIC50
CC1=C2C[C@H]3[C@@H](CC=C4C[C@@H](O)CC[C@@]43C)[C@@H]2CC[C@]12O[C@@H]1C[C@H](C)CN[C@H]1[C@H]2C	5.88

Reference: BindingDB's records for doi:10.1016/j.bmc.2009.06.008 (University of Leipzig, 2009)
